Measurements from ChEMBL document CHEMBL1132147, “2-(2-Phenylcyclopropyl)imidazolines: reversed enantioselective interaction at I(1) and I(2) imidazoline receptors” (J Med Chem, 1999).

Key:
[1] = Displacement of [3H]idazoxan from imidazoline receptor I-2 of rabbit kidney membranes
[2] = target: T1, Adrenergic receptor alpha-2 (Rattus norvegicus, UniProt P22086+P19328+P22909); assay: Displacement of [3H]-clonidine from Alpha-2 adrenergic receptor of rat cortex membranes; assay type: cell membranes, Membrane
T1 sequence (P22086 whole entry): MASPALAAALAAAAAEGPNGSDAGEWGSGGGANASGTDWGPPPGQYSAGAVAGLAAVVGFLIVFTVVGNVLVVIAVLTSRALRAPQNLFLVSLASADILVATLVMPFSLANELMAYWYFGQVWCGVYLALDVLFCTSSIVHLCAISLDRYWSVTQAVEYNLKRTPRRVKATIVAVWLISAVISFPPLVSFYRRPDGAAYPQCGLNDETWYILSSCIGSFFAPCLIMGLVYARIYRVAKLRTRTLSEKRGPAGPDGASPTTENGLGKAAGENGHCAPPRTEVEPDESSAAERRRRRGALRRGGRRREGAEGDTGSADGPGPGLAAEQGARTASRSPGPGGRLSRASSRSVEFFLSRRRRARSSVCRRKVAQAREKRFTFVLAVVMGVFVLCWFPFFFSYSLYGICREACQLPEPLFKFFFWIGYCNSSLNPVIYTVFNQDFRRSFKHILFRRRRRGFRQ
T1 sequence (P19328 whole entry): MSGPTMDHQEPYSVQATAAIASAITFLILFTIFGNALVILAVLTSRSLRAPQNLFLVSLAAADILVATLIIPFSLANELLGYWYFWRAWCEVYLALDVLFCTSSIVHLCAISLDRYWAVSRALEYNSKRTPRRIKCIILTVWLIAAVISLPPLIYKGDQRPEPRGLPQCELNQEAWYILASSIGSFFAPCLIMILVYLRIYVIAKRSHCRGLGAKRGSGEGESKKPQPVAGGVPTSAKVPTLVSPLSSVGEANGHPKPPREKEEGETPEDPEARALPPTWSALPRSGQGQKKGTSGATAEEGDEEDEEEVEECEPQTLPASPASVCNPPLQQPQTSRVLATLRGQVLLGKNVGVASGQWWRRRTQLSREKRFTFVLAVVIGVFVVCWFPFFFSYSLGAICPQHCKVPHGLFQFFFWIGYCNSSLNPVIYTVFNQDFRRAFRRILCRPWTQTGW
T1 sequence (P22909 whole entry): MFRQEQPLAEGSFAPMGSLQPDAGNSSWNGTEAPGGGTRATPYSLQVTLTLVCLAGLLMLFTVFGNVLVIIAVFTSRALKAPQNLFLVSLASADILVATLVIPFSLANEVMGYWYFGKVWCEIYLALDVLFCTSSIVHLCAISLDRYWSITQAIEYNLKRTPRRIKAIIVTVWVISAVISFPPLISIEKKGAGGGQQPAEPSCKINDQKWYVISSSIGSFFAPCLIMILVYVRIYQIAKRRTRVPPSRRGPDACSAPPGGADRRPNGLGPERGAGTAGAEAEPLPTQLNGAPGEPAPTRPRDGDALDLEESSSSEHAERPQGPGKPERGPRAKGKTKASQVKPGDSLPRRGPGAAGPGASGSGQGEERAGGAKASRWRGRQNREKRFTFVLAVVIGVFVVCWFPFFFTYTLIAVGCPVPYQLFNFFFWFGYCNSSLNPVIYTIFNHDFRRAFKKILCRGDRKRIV
Procedure, shortened: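 Competition binding using hydrogen oxalate salts of the compounds: [3H]clonidine on rat cortex membranes (α2) or [3H]idazoxan on rabbit kidney membranes (I2). IC50 by nonlinear regression of displacement data, converted to Ki by Cheng–Prusoff and given as pKi ± SEM.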

[3] = Relative binding to I2 imidazoline and alpha-2 adrenergic receptors […]
[4] = Relative binding to I2 and I1 imidazoline receptors […]
[5] = target: Nischarin (Rattus norvegicus); assay: Displacement of [125I]p-iodoclonidine from imidazoline receptor I-1 of PC12 cell membranes

Ki [5] | SMILES | Log Ki [1] | Log Ki [2] | Ratio [3] | Ratio [4]
 | c1ccc([C@@H]2C[C@H]2C2=NCCN2)cc1 | -8.22 | -6.92 |  | 
 | c1ccc([C@H]2C[C@@H]2C2=NCCN2)cc1 | -6.91 | -6.62 |  | 
 | c1ccc(C2CC2C2=NCCN2)cc1 (racemic) | -7.64 | -6.4 |  | 
 | c1ccc(C2CC2C2=NCCN2)cc1 (stereo in doubt; 4a(+/-)) [listing 1 of 2 here] | -6.05 | -4.53 |  | 
 | c1ccc(C2CC2C2=NCCN2)cc1 (stereo in doubt; 4a(+/-)) [listing 2 of 2 here] |  |  | 33 | 7
19.1 nM | C(=C\c1ccccc1)/C1=NCCN1 [TRACIZOLINE] | -8.72 | -4.85 | 7410 | 10
